Measured values published in ChEMBL document CHEMBL1142241, “Atropisomeric 3-(beta-hydroxyethyl)-4-arylquinolin-2-ones as Maxi-K potassium channel openers” (J Med Chem, 2007).
“And” between values parts separate entries of the source, which are not always exact repeats. Identical values can stand only once.

What was measured:
[1] = target: Calcium-activated potassium channel subunit alpha-1 (Homo sapiens) (UniProt Q12791); assay: Activity at human maxi-K hSlo channel expressed in Xenopus oocytes assessed as increase in maxi k current at 10 uM relative to iberiotoxin; assay type: cell-based; details: Oocyte
Summary of the method: (§1)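 Xenopus oocytes injected with 50 ng hSlo cRNA, recorded 2–5 days post-injection. Outward K+ currents evoked from a holding potential of -60 mV over -40 to +140 mV in 20 mV depolarizing steps. Compound applied for 5 min in at least 4–5 oocytes, then 100 nM iberiotoxin for 10 min. Values are % IbTX-sensitive current at peak effect, drug-free control = 100%.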

[2] = target: Calcium-activated potassium channel subunit alpha-1 (Homo sapiens) (UniProt Q12791); assay: Activity at human maxi-K hSlo channel expressed in Xenopus oocytes assessed as increase in maxi k current at 5 uM relative to iberiotoxin; assay type: cell-based; details: Oocyte; summary of the method: as §1
Serum = assay: Stability in human serum at 1 mM in 37 degC upto 30 hrs; assay type: ADME, cell-free; details: 1000 µM
Summary of the method: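 Pooled human serum prewarmed 5 min at 37 °C; test agent added from 0.1 M DMSO stock to final 1 mM in serum with 1% DMSO, held at 37 °C. Racemization followed by supercritical fluid chromatography on a chiral column over 30 h.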

[3] = target: Calcium-activated potassium channel subunit alpha-1 (Homo sapiens) (UniProt Q12791); assay: Activity at human maxi-K hSlo channel expressed in Xenopus oocytes assessed as increase in maxi k current at 20 uM relative to iberiotoxin; assay type: cell-based; details: Oocyte; summary of the method: as §1

Calcium-activated potassium channel subunit alpha-1 (Homo sapiens), sequence (Q12791 whole entry): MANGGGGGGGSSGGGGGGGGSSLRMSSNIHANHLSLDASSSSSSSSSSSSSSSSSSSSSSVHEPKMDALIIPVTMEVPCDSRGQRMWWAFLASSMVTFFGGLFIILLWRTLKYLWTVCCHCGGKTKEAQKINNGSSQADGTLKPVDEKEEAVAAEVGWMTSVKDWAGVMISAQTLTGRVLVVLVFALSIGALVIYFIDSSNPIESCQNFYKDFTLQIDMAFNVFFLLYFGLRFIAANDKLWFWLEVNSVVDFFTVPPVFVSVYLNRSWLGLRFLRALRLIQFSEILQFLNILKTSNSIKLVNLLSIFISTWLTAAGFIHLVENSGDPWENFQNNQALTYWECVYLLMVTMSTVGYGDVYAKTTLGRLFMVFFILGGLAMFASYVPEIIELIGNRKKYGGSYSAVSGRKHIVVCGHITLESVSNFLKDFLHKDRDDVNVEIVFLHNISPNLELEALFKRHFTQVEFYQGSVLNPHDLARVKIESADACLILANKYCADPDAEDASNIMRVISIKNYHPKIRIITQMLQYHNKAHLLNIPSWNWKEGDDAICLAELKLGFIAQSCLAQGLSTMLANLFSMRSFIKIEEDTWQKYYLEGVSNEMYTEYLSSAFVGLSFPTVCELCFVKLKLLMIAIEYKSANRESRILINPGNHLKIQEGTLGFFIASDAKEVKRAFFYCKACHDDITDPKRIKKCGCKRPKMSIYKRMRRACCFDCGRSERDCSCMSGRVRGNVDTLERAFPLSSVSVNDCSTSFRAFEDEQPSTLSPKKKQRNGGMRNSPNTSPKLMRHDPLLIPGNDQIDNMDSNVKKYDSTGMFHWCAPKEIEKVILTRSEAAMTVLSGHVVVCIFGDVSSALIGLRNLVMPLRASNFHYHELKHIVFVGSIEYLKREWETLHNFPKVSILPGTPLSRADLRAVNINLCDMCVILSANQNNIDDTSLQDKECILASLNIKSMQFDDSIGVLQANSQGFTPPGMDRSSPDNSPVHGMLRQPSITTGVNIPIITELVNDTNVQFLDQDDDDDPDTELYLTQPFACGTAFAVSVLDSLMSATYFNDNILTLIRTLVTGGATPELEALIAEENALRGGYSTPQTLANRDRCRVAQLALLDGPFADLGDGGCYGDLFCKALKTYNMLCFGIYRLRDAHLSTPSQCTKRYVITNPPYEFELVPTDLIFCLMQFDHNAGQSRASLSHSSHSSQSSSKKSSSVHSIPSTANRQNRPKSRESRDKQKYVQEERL

| Structure (SMILES) | Activity [1] | Activity [2] [%] | Stability (Serum) | Activity [3] [%] |
| --- | --- | --- | --- | --- |
| CCCc1cc(Cl)cc(-c2c(CCO)c(=O)n(C)c3ccc(C(F)(F)F)cc23)c1O | 127% |  |  |  |
| CC(C)Cc1cc(Cl)cc(-c2c(CCO)c(=O)n(C)c3ccc(C(F)(F)F)cc23)c1O |  | 96.5 |  |  |
| O=c1[nH]c2ccc(C(F)(F)F)cc2c(-c2cc(Cl)ccc2O)c1CCO [BMS-223131] | 214% and 292% and 259% |  | Stable | 253 |
| Cn1c(=O)c(CCO)c(-c2cc(Cl)ccc2O)c2cc(C(F)(F)F)ccc21 | 361% and 184% and 257% |  |  | 296 |
| Cn1c(=O)c(CCO)c(-c2cc(Cl)cc(CC(O)CO)c2O)c2cc(C(F)(F)F)ccc21 (stereo not given) |  |  |  | 112 |
| C=C(C)Cc1cc(Cl)cc(-c2c(CCO)c(=O)n(C)c3ccc(C(F)(F)F)cc23)c1O | 114% |  |  |  |
| Cn1c(=O)c(CCO)c(-c2cc(Cl)cc(CCCO)c2O)c2cc(C(F)(F)F)ccc21 |  |  |  | 164 |
